Laboratory results from ChEMBL document CHEMBL3596131, “Discovery of a novel trans-1,4-dioxycyclohexane GPR119 agonist series” (Bioorg Med Chem Lett, 2015).

Columns and labels:
[1] = target: T1, Glucose-dependent insulinotropic receptor (Homo sapiens) (UniProt Q8TDV5); experiment: Agonist activity at human GPR119 by HTRF cAMP assay relative to AR231453; type: functional
T1 sequence (whole entry): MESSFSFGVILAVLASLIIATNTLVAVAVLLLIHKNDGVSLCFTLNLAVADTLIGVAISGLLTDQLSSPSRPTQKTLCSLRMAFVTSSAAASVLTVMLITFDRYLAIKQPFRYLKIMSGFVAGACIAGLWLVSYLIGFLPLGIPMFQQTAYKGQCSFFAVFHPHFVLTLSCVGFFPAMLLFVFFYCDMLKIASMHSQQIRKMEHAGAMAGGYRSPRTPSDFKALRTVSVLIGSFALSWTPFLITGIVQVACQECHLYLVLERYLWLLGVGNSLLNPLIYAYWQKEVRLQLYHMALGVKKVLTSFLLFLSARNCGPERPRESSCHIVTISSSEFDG

[2] = target: T2, Glucose-dependent insulinotropic receptor (Homo sapiens, UniProt Q8TDV5); experiment: Agonist activity at human GPR119 by serum shift assay
T2 sequence (Q8TDV5 whole entry): T1 sequence (whole entry)
Method in brief: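 HTRF cAMP read-out with cells plated overnight; growth medium swapped for fetal bovine serum-containing medium. Compounds serially diluted in DMSO, then in PBS with IBMX and 0.1% BSA to 2× concentration (1% DMSO) before addition. Potency compared with and without serum.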

[3] = target: T3, Glucose-dependent insulinotropic receptor (Rattus norvegicus, UniProt Q7TQN8); experiment: Agonist activity at rat GPR119 by HTRF cAMP assay; type: functional
T3 sequence (Q7TQN8 whole entry): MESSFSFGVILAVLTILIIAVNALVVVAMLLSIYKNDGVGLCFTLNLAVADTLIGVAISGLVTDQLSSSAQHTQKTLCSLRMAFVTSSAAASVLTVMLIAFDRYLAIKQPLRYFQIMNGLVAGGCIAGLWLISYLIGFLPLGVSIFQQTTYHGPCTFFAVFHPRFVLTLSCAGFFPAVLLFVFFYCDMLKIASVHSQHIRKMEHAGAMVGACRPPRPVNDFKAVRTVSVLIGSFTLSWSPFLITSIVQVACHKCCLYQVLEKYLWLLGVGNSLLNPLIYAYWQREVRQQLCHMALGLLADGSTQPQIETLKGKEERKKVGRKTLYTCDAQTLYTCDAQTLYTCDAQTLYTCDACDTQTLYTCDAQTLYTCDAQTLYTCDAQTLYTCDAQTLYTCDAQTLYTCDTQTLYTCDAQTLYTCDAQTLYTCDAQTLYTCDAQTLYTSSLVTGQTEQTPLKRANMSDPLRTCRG

[4] = target: T4, Glucose-dependent insulinotropic receptor (Rattus norvegicus) (UniProt Q7TQN8); experiment: Agonist activity at rat GPR119 by HTRF cAMP assay relative to AR231453; type: functional
T4 sequence (whole entry): T3 sequence (Q7TQN8 whole entry)

[5] = target: T5, Glucose-dependent insulinotropic receptor (Mus musculus, UniProt Q7TQP3); experiment: Agonist activity at mouse GPR119 by HTRF cAMP assay; type: functional
T5 sequence (Q7TQP3 whole entry): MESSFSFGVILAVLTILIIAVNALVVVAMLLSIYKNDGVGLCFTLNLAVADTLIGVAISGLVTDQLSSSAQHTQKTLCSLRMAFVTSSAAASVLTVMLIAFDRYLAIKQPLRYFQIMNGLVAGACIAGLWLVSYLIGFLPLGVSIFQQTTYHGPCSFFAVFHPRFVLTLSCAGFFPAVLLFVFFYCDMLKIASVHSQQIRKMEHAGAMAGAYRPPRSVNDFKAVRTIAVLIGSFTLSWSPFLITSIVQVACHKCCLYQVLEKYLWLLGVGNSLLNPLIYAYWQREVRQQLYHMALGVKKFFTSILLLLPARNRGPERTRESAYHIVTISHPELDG

[6] = target: T6, Glucose-dependent insulinotropic receptor (Mus musculus) (UniProt Q7TQP3); experiment: Agonist activity at mouse GPR119 by HTRF cAMP assay relative to AR231453; type: functional
T6 sequence (whole entry): T5 sequence (Q7TQP3 whole entry)

[7] = Plasma protein binding in human; type: ADME, cell-free; conditions: read-out: PPB (converted)
[8] = Plasma protein binding in mouse; type: ADME, organism-based; conditions: read-out: PPB (converted)
[9] = Volume of distribution at steady state in Sprague-Dawley rat at 2 mg/kg, iv and po; type: ADME, organism-based; conditions: in vivo, read-out: Vdss
Method in brief: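 Male Sprague-Dawley rats received 2 mg/kg intravenously or 2 mg/kg orally in 20% hydroxypropyl-β-cyclodextrin. Steady-state volume of distribution was taken from the plasma pharmacokinetic profile and reported in L/kg.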

[10] = AUClast in Sprague-Dawley rat at 2 mg/kg, iv and po; type: ADME, organism-based; conditions: in vivo
Method in brief: (§1)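 Male Sprague-Dawley rats; 2 mg/kg IV and 2 mg/kg PO in 20% hp-β-CD; clearance, Vss, terminal t1/2, Cmax, AUClast and oral bioavailability derived.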

[11] = Ratio of drug level in brain to plasma in Sprague-Dawley rat at 2 mg/kg, po measured at 2 hrs; type: ADME, organism-based; conditions: read-out: BPR
Method in brief: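 Abbreviated CNS study in male SD rats given 2 mg/kg orally in 20% hp-β-CD; brain (ng/g) and plasma (ng/mL) levels sampled at 2 h post-dose, brain/plasma ratio calculated.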

[12] = Cmax in Sprague-Dawley rat at 2 mg/kg, iv and po; type: ADME, organism-based; conditions: in vivo; method in brief: as §1
Mus musculus = experiment: Antidiabetic activity in normoglycemic 129SVE mouse assessed as suppression of plasma glucose AUC at 1 to 10 mg/kg, po administered 30 mins prior to glucose challenge measured over 120 mins by OGTT relative to vehicle-treated control; type: functional
Rattus norvegicus [13] = experiment: Antidiabetic activity in Zucker diabetic fatty rat assessed as suppression of plasma glucose AUC at 3 mg/kg administered 60 mins prior to glucose challenge by OGTT relative to vehicle-treated control; type: functional
Rattus norvegicus [14] = experiment: Antidiabetic activity in Zucker diabetic fatty rat assessed as decrease in HbA1C level at 3 mg/kg, qd administered over 4 weeks measured on day 28 post last dose relative to vehicle-treated control; type: functional; parameters: scale not given: the % may be the effect or the level left
Method in brief: (§2)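 Chronic study in ZDF rats: once-daily dosing at 1, 3 or 10 mg/kg for 4 weeks, vehicle 0.5% methylcellulose; fed glucose and body weight tracked at dosing times, HbA1c measured on day 28 relative to vehicle.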

Rattus norvegicus [15] = experiment: Antidiabetic activity in Zucker diabetic fatty rat assessed as decrease in HbA1C level at 10 mg/kg, qd administered over 4 weeks measured on day 28 post last dose relative to vehicle-treated control; type: functional; parameters: scale not given: the % may be the effect or the level left; method in brief: as §2
Rattus norvegicus [16] = experiment: Antidiabetic activity in Zucker diabetic fatty rat assessed as decrease in HbA1C level administered as qd over 4 weeks measured on day 28 post last dose; type: functional, organism-based; method in brief: as §2
Rattus norvegicus [17] = experiment: Toxicity in Zucker diabetic fatty rat assessed as effect on body weight at 1 to 10 mg/kg, qd administered over 4 weeks measured during compound dosing; type: organism-based; conditions: in vivo, 672 h; method in brief: as §2
Cytochrome P450 2C9 = Cytochrome P450 2C9 (Homo sapiens, UniProt P11712); experiment: Inhibition of CYP2C9 in human liver microsomes; type: ADME
Cytochrome P450 3A4 = Cytochrome P450 3A4 (Homo sapiens, UniProt P08684); experiment: Inhibition of CYP3A4 in human liver microsomes; type: ADME
[18] = Time-dependent inhibition of CYP450 in human liver microsomes; type: ADME
HepG2 = experiment: Cytotoxicity against human HepG2 cells; type: cell-based

Chain of Cytochrome P450 2C9 (P11712 whole entry): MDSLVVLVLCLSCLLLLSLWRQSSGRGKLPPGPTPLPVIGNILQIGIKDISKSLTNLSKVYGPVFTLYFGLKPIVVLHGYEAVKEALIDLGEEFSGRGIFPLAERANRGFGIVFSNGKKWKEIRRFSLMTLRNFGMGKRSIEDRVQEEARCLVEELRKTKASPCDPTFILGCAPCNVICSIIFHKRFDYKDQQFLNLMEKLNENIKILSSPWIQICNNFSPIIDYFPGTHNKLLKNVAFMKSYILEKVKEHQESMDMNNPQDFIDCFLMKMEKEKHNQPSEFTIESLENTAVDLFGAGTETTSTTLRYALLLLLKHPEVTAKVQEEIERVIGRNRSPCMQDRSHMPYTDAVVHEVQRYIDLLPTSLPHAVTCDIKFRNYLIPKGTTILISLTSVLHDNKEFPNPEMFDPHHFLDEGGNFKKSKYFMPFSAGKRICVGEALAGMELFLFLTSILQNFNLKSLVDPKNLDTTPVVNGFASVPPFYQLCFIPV
Chain of Cytochrome P450 3A4 (P08684 whole entry): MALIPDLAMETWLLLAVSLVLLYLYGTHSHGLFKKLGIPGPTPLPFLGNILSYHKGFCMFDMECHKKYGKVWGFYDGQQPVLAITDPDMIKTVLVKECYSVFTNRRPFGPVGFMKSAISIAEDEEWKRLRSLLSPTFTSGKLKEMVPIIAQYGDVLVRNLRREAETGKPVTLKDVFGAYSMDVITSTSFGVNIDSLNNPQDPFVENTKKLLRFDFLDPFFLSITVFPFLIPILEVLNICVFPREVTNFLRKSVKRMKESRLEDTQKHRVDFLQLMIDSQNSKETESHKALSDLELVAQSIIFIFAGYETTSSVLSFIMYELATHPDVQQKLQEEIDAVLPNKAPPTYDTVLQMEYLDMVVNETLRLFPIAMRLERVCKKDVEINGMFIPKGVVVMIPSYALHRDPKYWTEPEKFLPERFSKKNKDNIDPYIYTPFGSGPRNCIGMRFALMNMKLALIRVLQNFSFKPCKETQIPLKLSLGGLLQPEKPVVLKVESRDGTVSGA

C[C@@H](OC(=O)N1CCC(O[C@H]2CC[C@H](Oc3cnc(S(C)(=O)=O)cn3)CC2)CC1)C(F)(F)F
Emax [1]: 106%
EC50 [2]: 38 nM
EC50 [3]: 28.8 nM
Emax [4]: 120%
EC50 [5]: 20.5 nM
Emax [6]: 130%
fraction unbound [7]: 0.025
fraction unbound [8]: 0.065
Vd [9]: 2.94 L/kg
AUC(0-t) [10]: 5210 ng·h/mL
Kp at 2 h [11]: 0.98
Cmax [12]: 770 ng/mL
Activity (Mus musculus): 40%
Activity (Rattus norvegicus [13]): 43%
Activity (Rattus norvegicus [14]): 1.85%
Activity (Rattus norvegicus [15]): 2.58%
Activity (Rattus norvegicus [16]): Dose-dependent effect
Activity (Rattus norvegicus [17]): Non-toxic
INH (Cytochrome P450 2C9): 27.5 µM
INH (Cytochrome P450 3A4): > 50 µM
TDI [18]: Not Active
Activity (HepG2): Non-toxic
